This is an account of results in ChEMBL document CHEMBL2151033, “Synthesis, biological evaluation and molecular modeling of 4,6-diarylpyrimidines and diarylbenzenes as novel non-nucleosides HIV-1 reverse transcriptase inhibitors” (Eur J Med Chem, 2012).

SMILES strings stand for the structures.

Data set [1] relates to Human immunodeficiency virus 1. Put plainly: Antiviral activity against wild type HIV1 3B infected in human MT4 cells assessed as inhibition of virus-induced cytopathic effect after 5 days by MTT assay. It counts as functional, organism-based. The note with it: Human immunodeficiency virus 1, 3B, MT4, 120 h. The essentials:
(§1)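 Infected and mock-infected MT-4 cells (6×10^5 cells/mL, exponentially growing, spun 5 min at 220 g and resuspended) were treated with serial 5-fold compound dilutions in triplicate. Virus stock at 100-300 CCID50 was added. After 5 days, viability was read spectrophotometrically by MTT at 540 and 690 nm using the median OD of three wells. EC50 is the concentration giving 50% protection from viral cytopathic effect.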
Background: Cytopathic effects are the visible damage that an infection or toxin causes in cultured cells.

The subject of data set [2] is Human immunodeficiency virus 1. Put plainly: Antiviral activity against HIV1 RES056 harbouring RT K103N/Y181C mutant infected in human MT4 cells assessed as inhibition of virus-induced cytopathic effect after 5 days by MTT assay. Type of data set: functional, organism-based. The note with it: Human immunodeficiency virus 1, RES056, MT4, 120 h. Summed up: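 MT-4 cells (exponentially growing, spun 5 min at 220 g, resuspended at 6×10^5 cells/mL) infected with HIV-1 RES056 (K103N + Y181C) at 100-300 CCID50, with serial 5-fold compound dilutions run in triplicate alongside mock-infected wells. Viability was read by MTT at 540 and 690 nm after 5 days, using the median OD of three wells. EC50 is the concentration giving 50% protection from viral cytopathic effect.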

The subject of data set [3] is Human immunodeficiency virus 2. Put plainly: Antiviral activity against HIV2 ROD infected in human MT4 cells assessed as inhibition of virus-induced cytopathic effect after 5 days by MTT assay. It counts as functional, organism-based. The note with it: Human immunodeficiency virus 2, ISOLATE ROD, MT4, 120 h. Summed up:
as §1

A short description of data set [4]: Cytotoxicity against human MT4 cells assessed as decrease in cell viability after 5 days by MTT assay. Type of data set: cell-based. Summed up: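 Uninfected, mock-treated MT-4 cells (6×10^5 cells/mL) were exposed to serial 5-fold compound dilutions in triplicate wells, run alongside the infected series. After 5 days, MTT reduction was read at 540 and 690 nm using the median OD of three wells. CC50 is the concentration that reduces OD540 of the mock-infected control by 50%.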
Background: Tetrazolium dyes change colour on reduction, which living cells bring about.

Data set [5] in a line: Selectivity index, ratio of CC50 for human MT4 cells to EC50 for wild type HIV1 3B infected in human MT4 cells. It counts as toxicity, cell-based. To be noted: read-out: Ratio CC50/EC50. Summed up:
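Selectivity index is CC50 in mock-infected MT-4 cells divided by EC50 against HIV-1 IIIB. Both come from the 5-day MTT assay run in parallel on infected and uninfected cells with serial 5-fold dilutions in triplicate.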

Data set [6] concerns Human immunodeficiency virus 1. Kind of data set: Ratio of nevirapine EC50 to compound EC50 for wild type HIV1 3B infected in human MT4 cells. It counts as functional.
The subject of data set [7] is Human immunodeficiency virus 1. Kind of data set: Ratio of delavirdine EC50 to compound EC50 for wild type HIV1 3B infected in human MT4 cells. It counts as functional.

For `Cc1cc(C)c(Nc2cc(Oc3c(C)cc(C)cc3C)ncn2)c(C)c1`, the 50% effective concentration (EC50) in data set [1], in data set [2] and in data set [3] was above 38.5 µM throughout. The 50% cytotoxic concentration (CC50) (in general, the concentration giving 50% cytotoxicity) at 120 h in data set [4] came out at 38.2 µM. The selectivity ratio in data set [5] is below 1.
Regarding `Cc1cc(C)c(Oc2cc(Nc3ccc(C#N)cc3)ncn2)c(C)c1`, the EC50 (in general, the concentration needed to bring the measured effect to its halfway point) in data set [1] was 0.049 µM; in data set [2], above 42.2 µM; in data set [3], above 42.2 µM. The CC50 at 120 h in data set [4] amounted to 42.2 µM. Besides, in data set [5], the selectivity ratio worked out at 870. The “Ratio EC50” value in data set [6] was 2; in data set [7], 11.
Regarding `Cc1cc(C)c(Nc2cc(Oc3c(C)cc(C#N)cc3C)ncn2)c(C)c1`, the EC50 in data set [1] was 5.25 µM; in data set [2], above 37.5 µM; in data set [3] it was above 37.5 µM. Also, in data set [4], the cytotoxic concentration (CC50) at 120 h turned out to be 37.5 µM. The selectivity ratio in data set [5] was found to be 7.
For the molecule `Cc1cc(C)c(Nc2cccc(Nc3ccc(C#N)cc3)c2)c(C)c1`, the 50% effective concentration (EC50) is 0.398 µM in data set [1], above 220 µM in data set [2] and above 220 µM in data set [3]. Also, the 50% cytotoxic concentration (CC50) at 120 h in data set [4] was at least 220 µM. Also, the selectivity ratio in data set [5] was at least 552. The “Ratio EC50” value in data set [7] is given as 1.5.
With `Cc1cc(C)c(Oc2cccc(Nc3ccc(C#N)cc3)c2)c(C)c1`, the values for the concentration giving a half-maximal response (EC50) in data set [1], in data set [2] and in data set [3] were 0.599 µM, above 52.6 µM and above 52.6 µM, respectively. Further, the CC50 at 120 h in data set [4] was 52.6 µM. Further, the selectivity ratio in data set [5] is 65.
`Cc1cc(C)c(Nc2cccc(Oc3c(C)cc(C)cc3C)c2)c(C)c1`: the concentration for a half-maximal effect (EC50) in data set [1] and in data set [3] was above 43.6 µM in each case. Further, in data set [4], the half-maximal cytotoxic concentration (CC50) at 120 h came out at 43.6 µM. In addition, the selectivity ratio in data set [5] is below 1.
As to `Cc1cc(C#N)cc(C)c1Oc1cc(Nc2ccc(C#N)cc2)ncn1`, the EC50 was 0.381 µM in data set [1], above 292 µM in data set [2] and above 292 µM in data set [3]. The CC50 at 120 h in data set [4] is above 292 µM. Also, the selectivity ratio in data set [5] is at least 740. Besides, the “Ratio EC50” value in data set [7] was 1.5.
As to `CC(C)Nc1cccnc1N1CCN(C(=O)c2cc3cc(NS(C)(=O)=O)ccc3[nH]2)CC1` [DELAVIRDINE], the EC50 in data set [1] was 0.548 µM; in data set [2] it was above 4.39 µM. For the same molecule, in data set [4], the CC50 at 120 h is above 4.39 µM. Moreover, the selectivity ratio in data set [5] is above 8.
`Cc1cc(C#N)cc(C)c1Oc1nc(Nc2ccc(C#N)cc2)nc(N)c1Br` [ETRAVIRINE]: in data set [3], the EC50 is above 27.8 µM. Moreover, the selectivity ratio in data set [5] worked out at 12900.
On to `Cc1ccnc2c1NC(=O)c1cccnc1N2C1CC1` [NEVIRAPINE], for which the EC50 in data set [1] is 0.097 µM; in data set [2], at least 7.6 µM. Also, the CC50 at 120 h in data set [4] is above 15 µM. Further, in data set [5], the selectivity ratio was above 155.
Regarding `Cc1cn([C@H]2C[C@H](N=[N+]=[N-])[C@@H](CO)O2)c(=O)[nH]c1=O` [ZIDOVUDINE], the results for the EC50 in data set [1] and in data set [2] were 0.008 µM and 0.006 µM, respectively. Further, in data set [4], the CC50 at 120 h is above 93.6 µM. Moreover, the selectivity ratio in data set [5] was above 12000.
